Results taken from ChEMBL document CHEMBL3861958, “Synthesis and anticholinesterase activity of coumarin-3-carboxamides bearing tryptamine moiety” (Eur J Med Chem, 2016).

What was measured:
Acetylcholinesterase [1] = target: T1, Acetylcholinesterase (Electrophorus electricus, UniProt O42275); assay: Inhibition of electric eel AChE using acetylthiocholine iodide as substrate measured for 2 mins by Ellman's method
Cholinesterase = Cholinesterase (Equus caballus, UniProt P81908); assay: Inhibition of equine serum BuChE using butyrylthiocholine iodide as substrate measured for 2 mins by Ellman's method
Method in brief: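 Ellman assay with equine serum BuChE (enzyme solution 2 U/mL added) in 0.1 M phosphate buffer pH 8.0 with DTNB. Compounds in 1:9 DMSO/ethanol, tested at four concentrations spanning 20–80% inhibition. Reaction started with butyrylthiocholine iodide (0.15 M stock). A412 followed for 2 min at 30 s intervals. IC50 read graphically from log concentration vs % inhibition. Quadruplicates.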

Acetylcholinesterase [2] = target: T1, Acetylcholinesterase; assay: Mixed-type inhibition of electric eel AChE using acetylthiocholine iodide as substrate measured for 2 mins by Lineweaver-Burk plot analysis
Method in brief: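 Kinetics used electric eel AChE (type V-S, enzyme solution 2 U/mL added) under the Ellman conditions: 0.1 M phosphate pH 8.0, DTNB, A412. Initial velocities measured across varied acetylthiocholine concentrations at inhibitor 0, 0.069, 0.206 and 0.618 μM. 1/v plotted against 1/[S] (Lineweaver-Burk) to assign inhibition type. Ki taken from a secondary plot.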

Sequence of Cholinesterase (P81908 whole entry): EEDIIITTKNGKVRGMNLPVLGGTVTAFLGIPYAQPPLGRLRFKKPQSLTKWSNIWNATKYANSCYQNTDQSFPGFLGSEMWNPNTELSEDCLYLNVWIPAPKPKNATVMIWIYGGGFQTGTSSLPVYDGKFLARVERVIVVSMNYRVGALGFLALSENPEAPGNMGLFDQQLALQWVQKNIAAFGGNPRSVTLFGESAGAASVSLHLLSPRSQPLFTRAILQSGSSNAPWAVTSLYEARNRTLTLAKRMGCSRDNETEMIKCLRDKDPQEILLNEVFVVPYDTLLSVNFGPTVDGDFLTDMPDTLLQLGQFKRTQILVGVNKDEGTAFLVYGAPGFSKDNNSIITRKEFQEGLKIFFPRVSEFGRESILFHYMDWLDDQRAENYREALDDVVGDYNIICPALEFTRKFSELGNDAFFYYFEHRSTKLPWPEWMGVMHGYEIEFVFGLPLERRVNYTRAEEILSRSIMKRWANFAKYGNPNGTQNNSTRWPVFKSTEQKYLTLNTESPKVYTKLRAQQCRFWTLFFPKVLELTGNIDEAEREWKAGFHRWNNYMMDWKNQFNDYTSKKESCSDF
T1 sequence (O42275 whole entry): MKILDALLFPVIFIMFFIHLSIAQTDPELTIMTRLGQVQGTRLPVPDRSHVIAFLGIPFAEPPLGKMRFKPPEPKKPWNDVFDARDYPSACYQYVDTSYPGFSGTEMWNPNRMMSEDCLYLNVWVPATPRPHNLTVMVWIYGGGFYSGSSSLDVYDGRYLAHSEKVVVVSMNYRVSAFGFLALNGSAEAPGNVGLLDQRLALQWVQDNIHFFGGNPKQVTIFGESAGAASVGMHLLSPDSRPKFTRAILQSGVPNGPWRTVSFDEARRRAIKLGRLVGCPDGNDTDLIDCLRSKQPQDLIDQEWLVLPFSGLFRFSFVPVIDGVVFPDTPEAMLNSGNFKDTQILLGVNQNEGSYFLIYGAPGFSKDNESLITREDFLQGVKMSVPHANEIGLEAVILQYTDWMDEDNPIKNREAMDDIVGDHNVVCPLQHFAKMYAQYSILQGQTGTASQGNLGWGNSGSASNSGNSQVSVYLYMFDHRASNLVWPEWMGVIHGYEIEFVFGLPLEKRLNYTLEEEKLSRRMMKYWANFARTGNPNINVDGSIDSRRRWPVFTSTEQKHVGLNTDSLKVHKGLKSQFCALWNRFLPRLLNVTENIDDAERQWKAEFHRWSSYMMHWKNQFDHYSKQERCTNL

Compound	IC50 (Acetylcholinesterase [1]) [µM]	IC50 (Cholinesterase) [µM]	Ki (Acetylcholinesterase [2]) [nM]
O=C(NCCc1c[nH]c2ccccc12)c1cc2cc(Br)ccc2oc1=O	> 100	> 100	
O=C(NCCc1c[nH]c2ccccc12)c1cc2ccc(OCc3ccc(Cl)c(Cl)c3)cc2oc1=O	31.5	> 100	
CCOc1ccc2cc(C(=O)NCCc3c[nH]c4ccccc34)c(=O)oc2c1	43.8	> 100	
O=C(NCCc1c[nH]c2ccccc12)c1cc2ccc(OCc3cccc(Cl)c3Cl)cc2oc1=O	> 100	> 100	
O=C(NCCc1c[nH]c2ccccc12)c1cc2ccc(OCc3ccccc3Cl)cc2oc1=O	22.5	> 100	
O=C(NCCc1c[nH]c2ccccc12)c1cc2ccccc2oc1=O	5.9	50.5	
O=C(NCCc1c[nH]c2ccccc12)c1cc2ccc(OCc3ccccc3F)cc2oc1=O	2.5	27.5	
O=C(NCCc1c[nH]c2ccccc12)c1cc2ccc(OCc3cccc(F)c3)cc2oc1=O	2.5	27.8	
COc1cccc2cc(C(=O)NCCc3c[nH]c4ccccc34)c(=O)oc12	2.8	20.1	
CCCOc1ccc2cc(C(=O)NCCc3c[nH]c4ccccc34)c(=O)oc2c1	18.7	> 100	
O=C(NCCc1c[nH]c2ccccc12)c1cc2ccc(OCc3ccc(Cl)cc3)cc2oc1=O	12.4	> 100	
O=C(NCCc1c[nH]c2ccccc12)c1cc2ccc(OCc3ccccc3)cc2oc1=O	1.5	16.2	
O=C(NCCc1c[nH]c2ccccc12)c1cc2ccc(O)cc2oc1=O	> 100	> 100	
O=C(NCCc1c[nH]c2ccccc12)c1cc2ccc(OCc3ccc(F)cc3)cc2oc1=O	0.16	29.7	490
COc1ccc2cc(C(=O)NCCc3c[nH]c4ccccc34)c(=O)oc2c1	3.5	34.6	
